# Test results from ChEMBL document CHEMBL4316638, “Bioactive Meroterpenoids and Isocoumarins from the Mangrove-Derived Fungus Penicillium sp. TGM112” (J Nat Prod, 2019).
# Active and inactive are the calls of the source. No cut-off for these calls is given here.
# Columns and labels:
# Caenorhabditis elegans = experiment: Insecticidal activity against Caenorhabditis elegans measured at 12 […]; type: functional, organism-based
# Summary of the method: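 L1 C. elegans (30−40 worms/well) in S medium with E. coli OP50 and chloramphenicol, exposed to compound at 40, 20, 10, 5, 1 and 0 μg/mL diluted in filter-sterilized M-9; 3 replicates per treatment. Plates sealed, kept at 24 °C for 60 h in the dark; dead larvae counted at 12, 24, 36, 48, 60. M-9 negative control, levamisole 1 mg/mL positive control.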
# HeLa = experiment: Cytotoxicity against human HeLa cells measured after 7 days by MTT assay; type: functional, cell-based
# A549 = experiment: Cytotoxicity against human A549 cells measured after 7 days by MTT assay; type: functional, cell-based
# HepG2 = experiment: Cytotoxicity against human HepG2 cells measured after 7 days by MTT assay; type: functional, cell-based
# Vibrio alginolyticus = experiment: Antibacterial activity against Vibrio alginolyticus ATCC 17749 by microplate assay; type: functional, organism-based; details: NBRC 15630 = ATCC 17749
# Staphylococcus aureus [1] = experiment: Antibacterial activity against Staphylococcus aureus ATCC 25923 by microplate assay; type: functional, organism-based
# Vibrio parahaemolyticus = experiment: Antibacterial activity against Vibrio parahaemolyticus ATCC 17802 by microplate assay; type: functional, organism-based
# RAW264.7 = experiment: Inhibition of LPS-induced nitric oxide production in mouse RAW264.7 cells preincubated for 30 mins followed by LPS-stimulation and measured after 24 hrs by Griess assay; type: functional, cell-based
# Summary of the method: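 RAW264.7 macrophages seeded at 50 000 cells/well and grown 24 h, then exposed to compound for 30 min at 37 °C before LPS (100 ng/mL) co-incubation for 24 h. Nitrite in supernatant measured by Griess reagent (10 min mixing), absorbance 540 nm. Compounds from 10 mM DMSO stocks; final DMSO ≤0.1%. Dexamethasone positive control. Triplicate runs; IC50 calculated.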
# Staphylococcus aureus [2] = experiment: Antibacterial activity against methicillin-resistant Staphylococcus aureus ATCC 33591 by microplate assay; type: functional, organism-based
# Summary of the method: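 MRSA (ATCC 33591) was one strain in a panel of six pathogenic bacteria: four general and two marine Vibrio. Assayed by the microplate method, with ciprofloxacin as positive control.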
# Escherichia coli = experiment: Antibacterial activity against Escherichia coli ATCC 25922 by microplate assay; type: functional, organism-based
# Bacillus cereus = experiment: Antibacterial activity against Bacillus cereus ATCC 11778 by microplate assay; type: functional, organism-based
# Helicoverpa armigera = experiment: Insecticidal activity against Helicoverpa armigera hubner measured every other day for 8 days starting from 2 days post dosing; type: functional, organism-based
# Summary of the method: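 Neonate H. armigera larvae fed artificial diet dosed with serial dilutions of compound (1 mg/mL in DMSO) at 200, 100, 50, 25 and 12.5 μL/well in six-well plates; three groups of three larvae, 3 replicates per treatment. Held at 25 ± 1 °C, 80% relative humidity. Dead larvae counted on days 2, 4, 6, 8. DMSO negative, azadirachtin positive, plain diet blank controls.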
smiles,measurement,setting,value
C=C1[C@@]23C(=O)O[C@H](C)[C@@]2(O)C(=O)O[C@]1(C)[C@@H](O)C1=C2COC4CC(=O)OC(C)(C)[C@@]24CC[C@@]13C (some centres undefined),EC50,Caenorhabditis elegans,19.1 µg/mL
same,Activity,HeLa,inactive
same,Activity,A549,inactive
same,Activity,HepG2,inactive
same,Activity,Vibrio alginolyticus,inactive
same,Activity,Staphylococcus aureus [1],inactive
same,Activity,Vibrio parahaemolyticus,inactive
same,inhibition,RAW264.7,inactive
same,Activity,Staphylococcus aureus [2],inactive
same,Activity,Escherichia coli,inactive
same,Activity,Bacillus cereus,inactive
C/C=C(\C)C(=O)O[C@H]1C[C@@H](OC(C)=O)[C@@]2(C(=O)OC)CO[C@H]3[C@@H](O)[C@@](C)([C@]45O[C@@]4(C)[C@H]4C[C@@H]5O[C@@H]5OC=C[C@@]54O)[C@H]4[C@]1(CO[C@]4(O)C(=O)OC)[C@@H]32 [AZADIRACTIN],IC50,Helicoverpa armigera,25 µg/mL
C[C@@H](O)CCC[C@H]1OC(=O)c2c(O)cccc2[C@@H]1O,IC50,Helicoverpa armigera,100 µg/mL
same,Activity,HeLa,inactive
same,Activity,A549,inactive
same,Activity,HepG2,inactive
same,Activity,Vibrio alginolyticus,inactive
same,Activity,Staphylococcus aureus [1],inactive
same,Activity,Vibrio parahaemolyticus,inactive
same,inhibition,RAW264.7,inactive
same,Activity,Staphylococcus aureus [2],inactive
same,Activity,Escherichia coli,inactive
same,Activity,Bacillus cereus,inactive
c1ccc([C@H]2CN3CCSC3=N2)cc1 [LEVAMISOLE],EC50,Caenorhabditis elegans,4.8 µg/mL
COc1c(O)ccc2c1C(=O)O[C@H](CCCC(C)=O)C2,Activity,HeLa,inactive
same,Activity,A549,inactive
same,Activity,HepG2,inactive
same,Activity,Vibrio alginolyticus,inactive
same,Activity,Staphylococcus aureus [1],inactive
same,Activity,Vibrio parahaemolyticus,inactive
same,inhibition,RAW264.7,inactive
same,Activity,Staphylococcus aureus [2],inactive
same,Activity,Escherichia coli,inactive
same,Activity,Bacillus cereus,inactive
COc1ccc2c(c1O)C(=O)O[C@H](CCCO)C2,Activity,HeLa,inactive
same,Activity,A549,inactive
same,Activity,HepG2,inactive
same,Activity,Vibrio alginolyticus,inactive
same,Activity,Staphylococcus aureus [1],inactive
same,Activity,Vibrio parahaemolyticus,inactive
same,inhibition,RAW264.7,inactive
same,Activity,Staphylococcus aureus [2],inactive
same,Activity,Escherichia coli,inactive
same,Activity,Bacillus cereus,inactive
C=C1[C@]2(CCC(=O)OC2(C)C)C[C@@H](OC(=O)/C(C)=C\C)[C@]2(C)[C@]34C(=O)O[C@H](C)[C@]35O[C@]12[C@H](OC(C)=O)[C@@](C)(OC5=O)C4=O,IC50,Helicoverpa armigera,200 µg/mL
same,EC50,Caenorhabditis elegans,9.4 µg/mL
same,Activity,HeLa,inactive
same,Activity,A549,inactive
same,Activity,HepG2,inactive
same,Activity,Vibrio alginolyticus,inactive
same,Activity,Staphylococcus aureus [1],inactive
same,Activity,Vibrio parahaemolyticus,inactive
same,inhibition,RAW264.7,inactive
same,Activity,Staphylococcus aureus [2],inactive
same,Activity,Escherichia coli,inactive
same,Activity,Bacillus cereus,inactive
O=C1O[C@H](CCCO)Cc2cccc(O)c21,Activity,HeLa,inactive
same,Activity,A549,inactive
same,Activity,HepG2,inactive
same,Activity,Vibrio alginolyticus,inactive
same,Activity,Staphylococcus aureus [1],inactive
same,Activity,Vibrio parahaemolyticus,inactive
same,inhibition,RAW264.7,inactive
same,Activity,Staphylococcus aureus [2],inactive
same,Activity,Escherichia coli,inactive
same,Activity,Bacillus cereus,inactive
C=C1[C@@]23C(=O)O[C@H](C)[C@]24O[C@@]2(C(=C)[C@]5(C=CC(=O)OC5(C)C)CC[C@]32C)[C@H](O)[C@@]1(C)OC4=O,EC50,Caenorhabditis elegans,38.2 µg/mL
same,Activity,HeLa,inactive
same,Activity,A549,inactive
same,Activity,HepG2,inactive
same,Activity,Vibrio alginolyticus,inactive
same,Activity,Staphylococcus aureus [1],inactive
same,Activity,Vibrio parahaemolyticus,inactive
same,inhibition,RAW264.7,inactive
same,Activity,Staphylococcus aureus [2],inactive
same,Activity,Escherichia coli,inactive
same,Activity,Bacillus cereus,inactive
CC(=O)CCC[C@@H]1Cc2cccc(O)c2C(=O)O1,Activity,HeLa,inactive
same,Activity,A549,inactive
same,Activity,HepG2,inactive
same,Activity,Vibrio alginolyticus,inactive
same,Activity,Staphylococcus aureus [1],inactive
same,Activity,Vibrio parahaemolyticus,inactive
same,inhibition,RAW264.7,inactive
same,Activity,Staphylococcus aureus [2],inactive
same,Activity,Escherichia coli,inactive
same,Activity,Bacillus cereus,inactive
C=C1[C@@]23C(=O)O[C@H](C)[C@]24O[C@@]2(C(=C)[C@]5(CCC(=O)OC5(C)C)C[C@@H](O)[C@]32C)[C@H](OC(C)=O)[C@@]1(C)OC4=O,IC50,Helicoverpa armigera,50 µg/mL
same,Activity,HeLa,inactive
same,Activity,A549,inactive
same,Activity,HepG2,inactive
same,Activity,Vibrio alginolyticus,inactive
same,Activity,Staphylococcus aureus [1],inactive
same,Activity,Vibrio parahaemolyticus,inactive
same,inhibition,RAW264.7,inactive
same,Activity,Staphylococcus aureus [2],inactive
same,Activity,Escherichia coli,inactive
same,Activity,Bacillus cereus,inactive
C=C1[C@@]23C(=O)O[C@H](C)[C@]24O[C@@]2(C(=C)[C@]5(C=CC(=O)OC5(C)C)C[C@@H](O)[C@]32C)[C@H](OC(C)=O)[C@@]1(C)OC4=O,EC50,Caenorhabditis elegans,20.6 µg/mL
same,Activity,HeLa,inactive
same,Activity,A549,inactive
same,Activity,HepG2,inactive
same,Activity,Vibrio alginolyticus,inactive
same,Activity,Staphylococcus aureus [1],inactive
same,Activity,Vibrio parahaemolyticus,inactive
same,inhibition,RAW264.7,inactive
same,Activity,Staphylococcus aureus [2],inactive
same,Activity,Escherichia coli,inactive
same,Activity,Bacillus cereus,inactive
CC(=O)OCCC[C@@H]1Cc2cccc(O)c2C(=O)O1,Activity,HeLa,inactive
same,Activity,A549,inactive
same,Activity,HepG2,inactive
same,Activity,Vibrio alginolyticus,inactive
same,Activity,Staphylococcus aureus [1],inactive
same,Activity,Vibrio parahaemolyticus,inactive
same,inhibition,RAW264.7,inactive
same,Activity,Staphylococcus aureus [2],inactive
same,Activity,Escherichia coli,inactive
same,Activity,Bacillus cereus,inactive
COc1c(O)ccc2c1C(=O)O[C@H](CCC[C@@H](C)O)C2,Activity,HeLa,inactive
same,Activity,A549,inactive
same,Activity,HepG2,inactive
same,Activity,Vibrio alginolyticus,inactive
same,Activity,Staphylococcus aureus [1],inactive
same,Activity,Vibrio parahaemolyticus,inactive
same,inhibition,RAW264.7,inactive
same,Activity,Staphylococcus aureus [2],inactive
same,Activity,Escherichia coli,inactive
same,Activity,Bacillus cereus,inactive
COC(=O)CC[C@@H]1Cc2ccc(O)c(OC)c2C(=O)O1,IC50,Helicoverpa armigera,200 µg/mL
same,Activity,HeLa,inactive
same,Activity,A549,inactive
same,Activity,HepG2,inactive
same,Activity,Vibrio alginolyticus,inactive
same,Activity,Staphylococcus aureus [1],inactive
same,Activity,Vibrio parahaemolyticus,inactive
same,inhibition,RAW264.7,inactive
same,Activity,Staphylococcus aureus [2],inactive
same,Activity,Escherichia coli,inactive
same,Activity,Bacillus cereus,inactive
C[C@H](O)CCC[C@@H]1C[C@@H]2C[C@@H](O)CC(O)=C2C(=O)O1,IC50,Helicoverpa armigera,200 µg/mL
same,Activity,HeLa,inactive
same,Activity,A549,inactive
same,Activity,HepG2,inactive
same,Activity,Vibrio alginolyticus,inactive
same,Activity,Staphylococcus aureus [1],inactive
same,Activity,Vibrio parahaemolyticus,inactive
same,inhibition,RAW264.7,inactive
same,Activity,Staphylococcus aureus [2],inactive
same,Activity,Escherichia coli,inactive
same,Activity,Bacillus cereus,inactive
C=C1[C@@]23C(=O)O[C@H](C)[C@@]2(O)C(=O)O[C@]1(C)[C@@H](OC(C)=O)C1=C(C)[C@]2(CCC(=O)OC2(C)C)CC[C@@]13C,IC50,Helicoverpa armigera,50 µg/mL
same,Activity,HeLa,inactive
same,Activity,A549,inactive
same,Activity,HepG2,inactive
same,Activity,Vibrio alginolyticus,inactive
same,Activity,Staphylococcus aureus [1],inactive
same,Activity,Vibrio parahaemolyticus,inactive
same,inhibition,RAW264.7,inactive
same,Activity,Staphylococcus aureus [2],inactive
same,Activity,Escherichia coli,inactive
same,Activity,Bacillus cereus,inactive
C=C1[C@]2(C)C(=O)[C@]3(O)[C@@H](C)OC(=O)[C@]13[C@@]1(C)CC[C@@]3(C=CC(=O)OC3(C)C)C(C)=C1[C@@H]2OC(C)=O,Activity,HeLa,inactive
same,Activity,A549,inactive
same,Activity,HepG2,inactive
same,Activity,Vibrio alginolyticus,inactive
same,Activity,Staphylococcus aureus [1],inactive
same,Activity,Vibrio parahaemolyticus,inactive
same,inhibition,RAW264.7,inactive
same,Activity,Staphylococcus aureus [2],inactive
same,Activity,Escherichia coli,inactive
same,Activity,Bacillus cereus,inactive
C[C@@H](O)CCC[C@@H]1Cc2c(O)ccc(O)c2C(=O)O1,IC50,Helicoverpa armigera,100 µg/mL
same,Activity,HeLa,inactive
same,Activity,A549,inactive
same,Activity,HepG2,inactive
same,Activity,Vibrio alginolyticus,inactive
same,Activity,Staphylococcus aureus [1],inactive
same,Activity,Vibrio parahaemolyticus,inactive
same,inhibition,RAW264.7,inactive
same,Activity,Staphylococcus aureus [2],inactive
same,Activity,Escherichia coli,inactive
same,Activity,Bacillus cereus,inactive
CC(=O)CCC[C@@H]1C[C@@H]2C[C@@H](O)CC(O)=C2C(=O)O1,IC50,Helicoverpa armigera,200 µg/mL
same,Activity,HeLa,inactive
same,Activity,A549,inactive
same,Activity,HepG2,inactive
same,Activity,Vibrio alginolyticus,inactive
same,Activity,Staphylococcus aureus [1],inactive
same,Activity,Vibrio parahaemolyticus,inactive
same,inhibition,RAW264.7,inactive
same,Activity,Staphylococcus aureus [2],inactive
same,Activity,Escherichia coli,inactive
same,Activity,Bacillus cereus,inactive
